Entries after “also recorded” stand apart in the source; their conditions may differ. Each block holds one molecule with its values, some of them ahead of it.
Experiments:
MDA-MB-231 cells [1] = assay: Antiproliferative MTT assay, MDA-MB-231; assay type: cell-based; details: for IC50: read-out: MDA-MB-231 IC50, 72 h with drug, MTT assay
A549 cells [2] = assay: Antiproliferative MTT assay, A549; assay type: cell-based; details: for IC50: read-out: A549 IC50, 72 h with drug, MTT assay
MDA-MB-231 cells [3] = assay: Western blot of TSP levels, MDA-MB-231; assay type: cell-based; details: 48 h; for p53 levels: mutant p53
Summary of the method: (§1)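 Cells in 10 cm dishes were treated 48 h with varying concentrations of test compound (0.5% DMSO final) or DMSO alone. HuH6 and MDA-MB-231 were grown in DMEM/10% FBS; A549 in RPMI 1640. Harvested cells were lysed in RIPA with protease/phosphatase inhibitors, on ice for 60 min. Equal protein (15 μg) was run under reducing conditions and blotted to PVDF. Probes were p53, phospho-p53 S6 and S15, Rb, gankyrin, and cyclophilin.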

gankyrin [4] = biological target: T1, gankyrin (Homo sapiens, UniProt O75832); assay: Protein thermal shift; assay type: binding; details: Table S1
T1 sequence (O75832 1-226): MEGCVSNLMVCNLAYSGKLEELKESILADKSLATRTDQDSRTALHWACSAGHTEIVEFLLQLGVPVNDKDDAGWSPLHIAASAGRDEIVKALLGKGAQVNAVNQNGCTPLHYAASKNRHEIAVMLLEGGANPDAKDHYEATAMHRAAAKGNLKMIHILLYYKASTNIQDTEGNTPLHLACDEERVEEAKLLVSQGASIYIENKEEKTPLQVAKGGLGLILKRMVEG

MDA-MB-231 spheroids = assay: Live-dead cell assay, MDA-MB-231 spheroids; assay type: cell-based; details: day 15, IC50 and half IC50 concentrations
Summary of the method: (§2)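 Spheroids from the growth study were stained after day 15 with calcein AM (live) and EthD-III (dead). Incubation was 30 min in the dark at room temperature, followed by fluorescence imaging at 4X. Live and dead signal were quantified; mean ± SD, n = 4.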

gankyrin [5] = biological target: T1, gankyrin; assay: Circular dichroism spectra and thermal denaturation; assay type: binding; details: for CD spectra: α-helical (secondary structure) content of gankyrin: 100 nM to 1.5 μM compound, minima at 208 and 222 nm; for thermal denaturation of gankyrin monitored at 217 nm: 1.5 μM compound, 5 – 90 °C; for gankyrin precipitation in CD sample (visual examination): in presence of compound
Summary of the method: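 Gankyrin, His6-tagged, was expressed in LB cultures with 1 mM IPTG induction at 25 °C for ~5 h. It was purified by Ni-IMAC, the tag cut with TEV, then dialysed and re-passed over Ni-IMAC. CD was run in 1x PBS, 0.5% DMSO, pH 7.4, in a 1 mm cuvette, with test compound at 100 nM–1.5 μM. Spectra covered 190–260 nm with six accumulations. Thermal melts were read at 217 nm, 5–90 °C, 1 °C/min.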

MDA-MB-231 cells [6] = assay: Clonogenic assay, MDA-MB-231; assay type: cell-based; details: 48 h treatment then 7 days fresh media
Summary of the method: (§3)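 Cells were seeded at 125 cells/mL in 6-well plates and left overnight to attach. Test compound was applied at two concentrations for 48 h at 37 °C, then removed. Fresh medium followed, changed every alternate day, for 7 days. Cells were washed in PBS, fixed in 4% paraformaldehyde and stained with 0.2% crystal violet for 1 h. Colonies of >50 cells were counted, and % growth was calculated relative to control; mean ± SD, n = 3.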

gankyrin in A549 cells = biological target: T2, gankyrin in A549 cells (Homo sapiens, UniProt O75832); assay: Cellular thermal shift assay; assay type: cell-based; details: 0.3 μM, 48 h
T2 sequence (O75832 1-226): T1 sequence (O75832 1-226)

A549 cells [7] = assay: Clonogenic assay, A549; assay type: cell-based; details: 0.15 μM, 48 h treatment then 7 days fresh media
Summary of the method: as §3

A549 spheroids = assay: Live-dead cell assay, A549 spheroids; assay type: cell-based; details: day 15, both concentrations
Summary of the method: as §2

A549 cells [8] = assay: Cell cycle analysis, A549; assay type: cell-based; details: 0.3 μM, 72 h
A549 cells [9] = assay: Western blot of TSP levels, A549; assay type: cell-based; details: 48 h
Summary of the method: as §1

HuH6 cells = assay: Western blot of TSP levels, HuH6; assay type: cell-based, human; details: 48 h (Figure S1)
Summary of the method: as §1

[10] = biological target: T3, gankyrin in MDA-MB-231 cells (Homo sapiens, UniProt O75832); assay: Cellular thermal shift assay; assay type: cell-based; details: 2 μM, 48 h
T3 sequence (O75832 1-226): T1 sequence (O75832 1-226)
Summary of the method: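 Intact MDA-MB-231 cells were treated 48 h with 2 μM test compound (0.5% DMSO final) or DMSO. Cells were split into aliquots and heated separately at 50, 53, 56, 59, 62 and 65 °C. Lysis was in RIPA on ice for 60 min, then lysates were cleared at 15,000 rpm, 15 min, 4 °C. Equal protein was immunoblotted for gankyrin with actin as reference, and melt curves were built; mean ± SD, n = 3.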

MDA-MB-231 cells [11] = assay: Cell cycle analysis, MDA-MB-231; assay type: cell-based; details: 2 μM, 72 h
Summary of the method: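 MDA-MB-231 cells in 10 cm dishes were exposed to 2 μM test compound (0.1% DMSO final) or DMSO alone for 72 h. Harvested cells were normalized, fixed in 70% ethanol at −20 °C overnight, pelleted and stained with a PI kit for 40 min at 37 °C. Analysis was by flow and imaging cytometry; mean ± SD, n = 3.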

Molecule: COC(=O)c1ccc(-n2cc(CCCC(=O)Nc3ccc(C)cc3)nn2)cc1 [Compound 20, Methyl p-{4-[3-(N-p-tolylcarbamoyl)propyl]-1H-1,2,3-triazol-1-yl}benzoate]
improvement in antiproliferative activity against MDA-MB-231 as compared to cjoc42 (MDA-MB-231 cells [1]): 8–10 fold

Molecule: COC(=O)c1ccc(-n2cc(CCCC(=S)Nc3ccc(C)cc3)nn2)cc1 [Compound 21, Methyl p-{4-[3-(p-tolylcarbamthioyl)propyl]-1H-1,2,3-triazol-1-yl}benzoate]
improvement in antiproliferative activity against MDA-MB-231 as compared to cjoc42 (MDA-MB-231 cells [1]): 8–10 fold
improvement in antiproliferative activity against A549 as compared to cjoc42 (A549 cells [2]): ~10 fold

Molecule: COC(=O)c1ccc(-n2cc(CCCNC(=O)Nc3ccc(C)cc3)nn2)cc1 [Compound 26, Methyl p-(4-{3-[3-(p-tolyl)ureido]propyl}−1H-1,2,3-triazol-1-yl)benzoate]
improvement in antiproliferative activity against MDA-MB-231 as compared to cjoc42 (MDA-MB-231 cells [1]): 8–10 fold

Molecule: COC(=O)c1ccc(-n2cc(CCCOc3ccc(C)cc3)nn2)cc1 [Compound 33, Methyl p-{4-[3-(p-tolyloxy)propyl]-1H-1,2,3-triazol-1-yl}benzoate]
improvement in antiproliferative activity against MDA-MB-231 as compared to cjoc42 (MDA-MB-231 cells [1]): 8–10 fold

gankyrin binding by protein thermal shift (gankyrin [4]): effectively bind gankyrin
Molecule: Cc1ccc(NC(=O)CCCn2cc(-c3ccc(C(F)(F)F)cc3)nn2)cc1 [Compound 51b, N-p-Tolyl4-{4-[p-(trifluoromethyl)phenyl]-1H-1,2,3-triazol-1-yl}butyramide]
Rb levels (MDA-MB-231 cells [3]): increase in Rb levels
gankyrin levels (MDA-MB-231 cells [3]): remained relatively unchanged
p53 levels (MDA-MB-231 cells [3]): relatively unchanged levels of p53
green fluorescence intensity (live cells) (MDA-MB-231 spheroids): decrease in green intensity (live cells)
red fluorescence intensity (dead cells) (MDA-MB-231 spheroids): increase in red fluorescence intensity (dead cells)
CD spectra: α-helical (secondary structure) content of gankyrin (gankyrin [5]): enhancement in the 222 nm spectral minimum; also recorded: signal enhancement
thermal denaturation of gankyrin monitored at 217 nm (gankyrin [5]): complete denaturation across the entire measured temperature range
% colony growth (MDA-MB-231 cells [6]; 2.30 μM): 60.3%

gankyrin binding by protein thermal shift (gankyrin [4]): effectively bind gankyrin
gankyrin precipitation in CD sample (visual examination) (gankyrin [5]): only showed marginal precipitation
Molecule: COC(=O)c1ccc(-c2cn(CCCC(=O)Nc3ccc(-c4ccccc4)cc3)nn2)cc1 [Compound 51c, Methyl p-{1-[3-(N-4-biphenylylcarbamoyl)propyl]-1H-1,2,3-triazol-4-yl}benzoate]
gankyrin thermal stability (CETSA) (gankyrin in A549 cells): significant ability to decrease gankyrin thermal stability
% colony growth (A549 cells [7]): 61.9%
green intensity (live cells) (A549 spheroids): dose-dependent decrease in green intensity
red intensity (dead cells) (A549 spheroids): increase in red intensity
cell population in the S and G2/M phases (A549 cells [8]): significantly decreasing the cell population in the S and G2/M phases
cells in the G0/G1 phase (A549 cells [8]): significant increase in the number of cells in the G0/G1 phase
CD spectra: α-helical (secondary structure) content of gankyrin (gankyrin [5]): weakening of secondary structure content in gankyrin
thermal denaturation of gankyrin monitored at 217 nm (gankyrin [5]): complete denaturation across the entire measured temperature range
Rb levels (A549 cells [9]): increased Rb levels
gankyrin levels (A549 cells [9]): remained relatively unchanged
p53 levels (A549 cells [9]): relatively unchanged p53 levels
phosphorylated p53 (Ser6) levels (A549 cells [9]): increase the expression levels of phosphorylated p53 (Ser6)
phosphorylated p53 (Ser15) levels (A549 cells [9]): also increased phosphorylated p53 (Ser15) expression levels

gankyrin binding by protein thermal shift (gankyrin [4]): effectively bind gankyrin
gankyrin precipitation in CD sample (visual examination) (gankyrin [5]): only showed marginal precipitation
gankyrin thermal stability (CETSA) [10]: significantly decreased
Molecule: O=C(CCCn1cc(-c2ccc(C(F)(F)F)cc2)nn1)Nc1ccc(-c2ccccc2)cc1 [Compound 51d, N-4-Biphenylyl4-{4-[p-(trifluoromethyl)phenyl]-1H-1,2,3-triazol-1-yl}butyramide]
Rb levels (MDA-MB-231 cells [3]): increase in Rb levels
gankyrin levels (MDA-MB-231 cells [3]): remained relatively unchanged
p53 levels (MDA-MB-231 cells [3]): relatively unchanged levels of p53
p53 and Rb levels (HuH6 cells): increased levels of both p53 and Rb
green fluorescence intensity (live cells) (MDA-MB-231 spheroids): significant decrease in green fluorescence intensity (live cells)
red fluorescence intensity (dead cells) (MDA-MB-231 spheroids): significant increase in red fluorescence intensity (dead cells)
CD spectra: α-helical (secondary structure) content of gankyrin (gankyrin [5]): weakening of secondary structure content in gankyrin
thermal denaturation of gankyrin monitored at 217 nm (gankyrin [5]): maintained gankyrin’s expected two-state transition but unfolded at an accelerated rate
cell population in the G2/M phase (MDA-MB-231 cells [11]): decrease in the cell population in the G2/M phase
cell population in the S phase (MDA-MB-231 cells [11]): relatively unchanged
cells in the G0/G1 phase (MDA-MB-231 cells [11]): significant increase in the number of cells in the G0/G1 phase
% colony growth (MDA-MB-231 cells [6]; 1.0 μM): 72.4%

IC50 (MDA-MB-231 cells [1]): > 100 µM
IC50 (A549 cells [2]): > 100 µM
Molecule: Methyl p-{4-[3-(p-toluoxy)propyl]-1H-1,2,3-triazol-1-yl}benzoate [Compound 25]

IC50 (MDA-MB-231 cells [1]): 82.4 µM
IC50 (A549 cells [2]): > 100 µM
Molecule: Methyl p-{4-[3-(p-tolylcarbamthioyl)propyl]-1H-1,2,3-triazol-1-yl}benzoate [Compound 24]
